Assay [1] concerns the target Aldo-keto reductase family 1 member B1 (Rattus norvegicus, UniProt P07943). In words: Inhibition of rat lens ALR2 using D,L-glyceraldehyde as substrate preincubated for 5 mins at 30 degC followed by substrate addition and measured after 4 mins in presence of NADPH. The format is tissue-based.
The target of assay [2] is Aldo-keto reductase family 1 member A1 (Rattus norvegicus, UniProt P51635). The assay can be described thus: Inhibition of rat kidney ALR1 using […] as substrate preincubated for 4 mins at 37 degC followed by substrate addition and measured after 4 mins in presence of NADPH. Type of assay: tissue-based. The procedure, abridged: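 Rat kidney enzyme extract with 0.12 mM NADPH, 0.1 M sodium phosphate pH 7.2 and inhibitor in DMSO, preincubated 4 min at 37 °C; reaction started with sodium D-[…] (20 mM stock) and monitored 4 min. Corrected for nonenzymatic NADPH oxidation. Tested 100 µM to 10 nM, three replicates per concentration; IC50 from linear log(dose)–response fit (r² > 0.95).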
Aldo-keto reductase family 1 member A1, sequence (P51635 whole entry, looked up): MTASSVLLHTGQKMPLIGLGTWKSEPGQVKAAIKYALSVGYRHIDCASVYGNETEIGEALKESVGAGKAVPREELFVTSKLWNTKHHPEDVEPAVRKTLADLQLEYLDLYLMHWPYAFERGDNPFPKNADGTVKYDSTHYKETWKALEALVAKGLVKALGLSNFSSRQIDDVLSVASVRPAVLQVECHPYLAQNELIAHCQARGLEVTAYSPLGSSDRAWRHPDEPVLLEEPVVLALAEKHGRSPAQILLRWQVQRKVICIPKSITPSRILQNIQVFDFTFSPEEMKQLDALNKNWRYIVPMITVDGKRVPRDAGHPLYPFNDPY

Assay [3] in a line: Antioxidant activity assessed as DPPH radical scavenging activity at 100 uM relative to control. Type of assay: functional. The essentials:
(§1)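 DPPH (0.025 mg/mL stock in methanol, 1 mL) mixed with 1.9 mL methanol and 100 µL methanolic compound or Trolox, giving final 100, 10, 5 and 1 µM. Absorbance at 517 nm read after reaching steady state; scavenging % = (1 − (A sample − A blank)/A control)×100, blank being compound in methanol, control DPPH in methanol. Triplicate.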
(Loss of DPPH colour is used to gauge radical scavenging.)

For assay [4], the system named is Brain. In words: Antioxidant activity in rat brain homogenate assessed as inhibition of FeCl3/ascorbic acid-induced lipid peroxidation by measuring MDA level at 100 uM after 30 mins by thiobarbituric acid based spectrophotometric method relative to control. Type of assay: functional, tissue-based. The procedure, abridged:
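Fresh rat brain homogenized 25% in ice-cold saline, spun 3000 rpm 10 min; supernatant incubated with compound (100 µM), […] at 37 °C for 30 min. MDA measured by TBA kit: boiled 95 °C 40 min, iced, centrifuged, read at 532 nm. Methanol used as control vehicle. Triplicate.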

A short description of assay [5]: Antioxidant activity assessed as DPPH radical scavenging activity at 5 uM relative to control. The format is functional. The essentials:
as §1

Assay [6] can be described thus: Antioxidant activity assessed as DPPH radical scavenging activity at 1 uM relative to control. Type of assay: functional. The procedure, abridged:
as §1

Assay [7] is described as follows: Antioxidant activity assessed as DPPH radical scavenging activity at 10 uM relative to control. The format is functional. The essentials: as §1
Assay [8] is described as follows: Antioxidant activity assessed as superoxide anion radical scavenging activity incubated for 40 mins by spectrophotometric method. The format is functional. The essentials:
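Incubation at 37 °C for 40 min, then 2 mL chromogenic reagent added; after 10 min standing, absorbance read at 550 nm. Activity (U/µmol) = (A control − A sample)/(A control − A blank) ×150 ÷ sample concentration (µM); control ascorbic acid 150 mg/L, blank distilled water. Triplicate.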

For assay [9], the species on record is Rattus norvegicus. The assay can be described thus: Selectivity index, ratio of IC50 for rat kidney ALR1 to IC50 for rat lens ALR2.

This note sets out measurements from ChEMBL document CHEMBL4665880, “Dihydrobenzoxazinone derivatives as aldose reductase inhibitors with antioxidant activity” (Bioorg Med Chem, 2020).

Take `COc1ccc(/C=C/c2cccc3c2OC(=O)CN3CC(=O)O)cc1`: the IC50 (in general, the concentration that gives 50% inhibition) in assay [1] was 0.208 µM.
On the same count and under the same terms, the same measure for `COc1ccc(-c2cccc3c2OC(=O)CN3CC(=O)O)cc1`: 0.774 µM.
Regarding `O=C(O)CN1CC(=O)Oc2c(/C=C/c3ccccc3)cccc21`, the figures for the IC50 in assay [2] and in assay [1] were 2.81 µM and 0.308 µM, respectively. In addition, the inhibition (commonly the percentage by which the read-out fell short of the control) in assay [3] is 86.5%; in assay [4], 75.8%; in [5], 43.6%; in assay [6] it was 12%; in assay [7], 84.2%. Further, the Activity in [8] is 0.81 U/µM. Besides, the Ratio IC50 in [9] is 9.11.
Take `O=C(O)CN1CC(=O)Oc2ccccc21`: the IC50 in assay [2] was found to be 13.7 µM; in assay [1] it was 1.93 µM. The inhibition in assay [3] is 92.8%; in [4], 72.2%; in [5] it was 23.1%; in [6] it was 7.17%; in [7] it was 65.6%. Also, the Activity in assay [8] is 0.73 U/µM. The Ratio IC50 in [9] was found to be 7.1.
Consider `O=C(O)CN1CC(=O)Oc2c(/C=C/c3ccc(O)cc3)cccc21`, for which the IC50 turned out to be 4.99 µM in assay [2] and 0.082 µM in assay [1]. Besides, the inhibition in assay [3] was found to be 93.2%; in assay [4] it was 81.7%; in assay [5], 57.4%; in assay [6] it was 14.7%; in assay [7], 87.5%. Besides, in [8], the Activity stood at 1.07 U/µM. In addition, the Ratio IC50 in assay [9] amounted to 60.6.
`CC(/C=C1\SC(=S)N(CC(=O)O)C1=O)=C\c1ccccc1`: the IC50 in assay [2] stood at 1.2 µM.
In the case of `O=C(O)CN1CC(=O)Oc2c(/C=C/c3ccc(F)cc3)cccc21`, the IC50 in assay [2] worked out at 4.28 µM; in assay [1], 0.167 µM. Further, the inhibition in assay [3] was determined as 92.6%; in [4] it was 74.8%; in [5], 57.1%; in assay [6], 12.6%; in [7], 90%. For the same molecule, the Activity in [8] worked out at 0.79 U/µM. Further, the Ratio IC50 in assay [9] was 25.7.
Regarding `CC(C)(C)c1ccc(/C=C/c2cccc3c2OC(=O)CN3CC(=O)O)cc1`, the IC50 is 0.669 µM in [2] and 0.17 µM in assay [1]. Besides, the Ratio IC50 in assay [9] came out at 3.93.
`O=C(O)CN1CC(=O)Oc2c(-c3ccccc3)cccc21`: the inhibition in [3] is 91.3%; in [5], 13.2%; in assay [6] it was 6.12%; in assay [7] it was 36.5%. The IC50 in assay [1] came out at 3.34 µM.
Take `Cc1ccc(/C=C/c2cccc3c2OC(=O)CN3CC(=O)O)cc1`: in [1], the IC50 amounted to 0.22 µM.
On to `COc1cc(/C=C/c2cccc3c2OC(=O)CN3CC(=O)O)ccc1O`, for which the IC50 in [2] was 4.5 µM; in assay [1], 0.188 µM. Moreover, the inhibition in assay [3] amounted to 93.1%; in assay [4], 80.7%; in [5], 57.8%; in assay [6], 18.2%; in [7], 85%. The Activity in [8] turned out to be 1.02 U/µM. Moreover, in assay [9], the Ratio IC50 was determined as 24.
For the molecule `Cc1c(C)c2c(c(C)c1O)CCC(C)(C(=O)O)O2` (stereo not drawn), the inhibition in assay [3] came to 94.6%; in assay [4], 75.5%; in assay [5], 47.8%; in [6], 10.2%; in [7] it was 82.6%. In assay [8], the Activity came out at 1.13 U/µM.
As to `O=C(O)CN1CC(=O)Oc2c(/C=C/c3ccc(-c4ccccc4)cc3)cccc21`, in [1], the IC50 worked out at 0.281 µM.
Same read-out and setting: the same measure for `O=Cc1ccc(-c2cccc3c2OC(=O)CN3CC(=O)O)cc1`: 1.05 µM.
For the molecule `O=C(O)CN1CC(=O)Oc2c(/C=C/c3ccc(C(F)(F)F)cc3)cccc21`, the IC50 is 3.27 µM in assay [2] and 0.138 µM in [1]. The inhibition in [3] was 91.3%; in assay [5], 44.3%; in assay [6], 9.92%; in assay [7], 89.2%. Moreover, the Ratio IC50 in [9] amounted to 23.7.
As for `O=C(O)CN1CC(=O)Oc2c(/C=C/c3ccc([N+](=O)[O-])cc3)cccc21`, the IC50 in assay [1] worked out at 0.262 µM.
